Structures are written as SMILES.

This note sets out measurements from ChEMBL document CHEMBL4725347, “Discovery of a Monoiodo Aza-BODIPY Near-Infrared Photosensitizer: in vitro and in vivo Evaluation for Photodynamic Therapy” (J Med Chem, 2020).

Series [1] is described as follows: Photostability of the compound in N,N-dimethylformamide assessed as compound degradation irradiated with 90 mW/cm2 light. The format is physicochemical.
A short description of series [2]: Absorption property of the compound in chloroform assessed as hypsochromic shift by measuring maximum absorption wavelength by UV-visible spectrophotometric method. It counts as physicochemical. In outline: (§1)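 Electronic absorption spectra recorded by UV-visible spectrophotometry at room temperature. Solvents were chloroform, isopropanol, acetonitrile, DMF, and PBS buffer containing 1% Cremophor EL/1,2-propanediol (10:3, v:v). Chloroform data were referenced to the non-halogenated parent dye.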

The nature of series [3]: Absorption property of the compound in chloroform assessed as absorption coefficient by UV-visible spectrophotometric method. The format is physicochemical. In outline:
as §1

Series [4] is described as follows: Emission property of the compound in chloroform assessed as maximum emission wavelength by fluorescence spectrophotometric method. The format is physicochemical. An outline of the steps:
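Fluorescence spectrum recorded in chloroform by fluorescence spectrophotometer at room temperature.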

Series [5] is described as follows: Absorption property of the compound in PBS containing 1% Cremophor EL/1,2-propanediol (10:3, v:v) system assessed as absorption coefficient by UV-visible spectrophotometric method. It counts as physicochemical. The conditions noted are these: buffer. An outline of the steps: as §1
Series [6] can be described thus: Absorption property of the compound in isopropanol assessed as absorption coefficient by UV-visible spectrophotometric method. The format is physicochemical. In outline:
as §1

A short description of series [7]: Absorption property of the compound in acetonitrile assessed as absorption coefficient by UV-visible spectrophotometric method. The format is physicochemical. In outline:
as §1

The nature of series [8]: Absorption property of the compound in N,N-dimethylformamide assessed as absorption coefficient by UV-visible spectrophotometric method. It counts as physicochemical. In outline: as §1
Series [9] in a line: Induction of singlet oxygen generation in isopropanol assessed as relative rate of DPBF degradation to MB at 1 uM irradiated with 90 mW/cm2 halogen light. The format is functional. An outline of the steps:
(§2)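 Singlet oxygen generation measured with 1,3-diphenylisobenzofuran (DPBF) as scavenger. The decrease in DPBF absorbance at 411 nm was monitored over time during light irradiation, and the photodegradation rate was calculated.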

Series [10] is described as follows: Induction of singlet oxygen generation in PBS containing 1% Cremophor EL/1,2-propanediol (10:3, v:v) system assessed as relative rate of DPBF degradation to MB at 1 uM irradiated with 90 mW/cm2 halogen light. The format is functional. In outline: as §2
The nature of series [11]: Induction of singlet oxygen generation in N,N-dimethylformamide assessed as relative rate of DPBF degradation to MB at 1 uM irradiated with 90 mW/cm2 halogen light. It counts as functional. In outline:
as §2

Series [12] in a line: Dark toxicity in human HeLa cells assessed as reduction in cell viability after 3 hrs by MTT assay. It counts as cell-based. An outline of the steps:
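Compound was formulated with Cremophor EL/1,2-propanediol in PBS, filtered, and its concentration confirmed by UV-Vis. HeLa cells in DMEM with 10% FBS at 37 °C, 5% CO2 were seeded at 3×10^3 cells/well and adhered overnight. Cells were exposed to graded concentrations for 3 h without light, incubated 24 h, then MTT 0.5 mg/mL for 4 h; formazan dissolved in DMSO, A490 read.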
Background: Tetrazolium assays rely on reduction of a dye to a coloured formazan, in cell work by metabolically active cells.

Another series deals with HeLa. Description: Phototoxicity against human HeLa cells assessed as reduction in cell viability preincubated for 3 hrs followed by 54 J/cm2 light irradiation and measured after 24 hrs by MTT assay. It counts as functional, cell-based. As to conditions: light or radiation study. In outline: (§3)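 PS formulated in PBS containing Cremophor EL/1,2-propanediol (10:3, v:v) after THF removal, filtered, with concentration confirmed by UV-Vis. Cells were grown in DMEM with 10% FBS and seeded at 3×10^3 per well overnight. They were incubated with PS for 3 h, irradiated at λ > 590 nm, kept 24 h at 37 °C, then given MTT (0.5 mg/mL, 4 h) with DMSO solubilization and A490 read-out.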

The nature of series [13]: Dark toxicity in human MCF7 cells assessed as reduction in cell viability after 3 hrs by MTT assay. It counts as cell-based.
The next series deals with MCF7. Description: Phototoxicity against human MCF7 cells assessed as reduction in cell viability preincubated for 3 hrs followed by 54 J/cm2 light irradiation and measured after 24 hrs by MTT assay. The conditions noted are these: MCF7, light or radiation study. It counts as functional, cell-based. An outline of the steps:
as §3

The nature of series [14]: Dark toxicity in human SW480 cells assessed as reduction in cell viability after 3 hrs by MTT assay. It counts as cell-based.
For the next series, the system named is SW480. Description: Phototoxicity against human SW480 cells assessed as reduction in cell viability preincubated for 3 hrs followed by 54 J/cm2 light irradiation and measured after 24 hrs by MTT assay. It counts as functional, cell-based. As to conditions: SW480, light or radiation study. In outline: as §3
Series [15] is described as follows: Photostability of the compound in acetonitrile assessed as compound degradation irradiated with 90 mW/cm2 light. The format is physicochemical.
Series [16] is described as follows: Photostability of the compound in isopropanol assessed as compound degradation irradiated with 90 mW/cm2 light. It counts as physicochemical.
Series [17] in a line: Photostability of the compound in PBS containing 1% Cremophor EL/1,2-propanediol (10:3, v:v) system assessed as compound degradation irradiated with 90 mW/cm2 light. The format is physicochemical. As to conditions: buffer.
Series [18] can be described thus: Stability of the compound in acetonitrile assessed as compound degradation under dark condition. It counts as physicochemical.
Series [19] is described as follows: Stability of the compound in PBS containing 1% Cremophor EL/1,2-propanediol (10:3, v:v) system assessed as compound degradation under dark condition. It counts as physicochemical. The conditions noted are these: buffer.

Take `COc1ccc(C2=[N+]3C(=Nc4c(-c5ccccc5)c(Br)c(-c5ccc(OC)cc5)n4[B-]3(F)F)C(c3ccccc3)=C2I)cc1`: the Stabilty entry in [1] was “Unstable”; in series [15] it was “Stable”; in [16], “Stable”; in series [17], “Stable”; in [18], “Unstable”; in series [19] it was “Unstable”. Moreover, the Activity was determined as 679 nm in series [2]; 76000 M⁻¹ cm⁻¹ in series [3]; 720 nm in series [4]; 34000 M⁻¹ cm⁻¹ in series [5]; 59300 M⁻¹ cm⁻¹ in series [6]; 59300 M⁻¹ cm⁻¹ in [7]. Besides, the Activity in series [8] is 59300 M⁻¹ cm⁻¹. Further, the fold change (FC) is 6.8 in [9], 2.3 in series [10] and 0.65 in series [11]. The IC50 at 3 h in series [12], in series [13] and in series [14] was above 50 µM throughout. The figures for the IC50 with HeLa, in the series with MCF7 and with SW480 were 0.31 µM, 0.42 µM and 0.53 µM, respectively.
Consider `COc1ccc(C2=[N+]3C(=Nc4c(-c5ccccc5)cc(-c5ccc(OC)cc5)n4[B-]3(F)F)C(c3ccccc3)=C2)cc1`, for which the Stabilty entry in series [1] is on record as “Unstable”; in [15] it was “Stable”; in series [16] it was “Stable”; in series [17], “Stable”; in series [18], “Unstable”; in series [19] it was “Unstable”. Besides, the Activity in series [2] worked out at 688 nm; in [3] it was 99000 M⁻¹ cm⁻¹; in [4] it was 725 nm. Moreover, the figures for the fold change (FC) in series [9], in series [10] and in series [11] were 0.28, 0.3 and 0.04, respectively. The IC50 at 3 h in series [12], in series [13] and in series [14] was above 50 µM each time. The 50% inhibitory concentration (IC50) (commonly the midpoint of a concentration-inhibition curve) was 11.6 µM with HeLa, 9.4 µM in the series with MCF7 and 12.1 µM in the series with SW480.
On to `COc1ccc(C2=[N+]3C(=Nc4c(-c5ccccc5)cc(-c5ccc(OC)cc5)n4[B-]3(F)F)C(c3ccccc3)=C2Br)cc1`, for which the Stabilty result is given as “Unstable” in [1]; “Stable” in [15]; “Stable” in series [16]; “Stable” in [17]; “Unstable” in series [18]; “Unstable” in series [19]. The Activity in series [2] turned out to be 679 nm; in series [3], 81000 M⁻¹ cm⁻¹; in series [4] it was 720 nm; in [5], 34000 M⁻¹ cm⁻¹; in series [6], 59300 M⁻¹ cm⁻¹; in series [7] it was 59300 M⁻¹ cm⁻¹. The Activity in [8] was 59300 M⁻¹ cm⁻¹. In addition, the fold change (FC) was 1.1 in [9], 0.83 in series [10] and 0.19 in series [11]. In addition, the 50% inhibitory concentration (IC50) at 3 h in series [12], in [13] and in [14] was above 50 µM in each case. Also, the IC50 stood at 0.27 µM in the series with HeLa, 0.35 µM in the series with MCF7 and 0.28 µM with SW480.
Consider `COc1ccc2c(c1)CCc1c(-c3ccccc3)c3n(c1-2)[B-](F)(F)[N+]1=C(c2ccc(C)cc2)C(Br)=C(c2ccccc2)C1=N3`, for which the Activity in series [2] came to 682 nm; in [3], 104400 M⁻¹ cm⁻¹; in series [4], 709 nm. Besides, the fold change (FC) in series [11] was 0.14. The IC50 at 3 h in [12], in [13] and in [14] was above 50 µM each time. The IC50 in the series with HeLa turned out to be 1.2 µM; in the series on MCF7 it was 8.1 µM; in the series on SW480, 15.6 µM.
On to `COc1ccc2c(c1)CCc1c(-c3ccccc3)c3n(c1-2)[B-](F)(F)[N+]1=C(c2ccc(C)cc2)C(I)=C(c2ccccc2)C1=N3`, for which the results for the Activity in series [2], in series [3] and in [4] were 682 nm, 110000 M⁻¹ cm⁻¹ and 709 nm, respectively. For the same compound, in series [11], the fold change (FC) is 0.25. The IC50 at 3 h in series [12], in series [13] and in [14] was above 50 µM each time. The values for the half-inhibitory concentration (IC50) in the series on HeLa, with MCF7 and with SW480 were 0.11 µM, 0.41 µM and 0.66 µM, respectively.
In the case of `COc1ccc(C2=[N+]3C(=Nc4c(-c5ccccc5)c5c(n4[B-]3(F)F)-c3ccc(OC)cc3CC5)C(c3ccccc3)=C2Br)cc1`, the Activity in [2] came out at 692 nm; in series [3], 90300 M⁻¹ cm⁻¹; in series [4] it was 724 nm. In addition, the fold change (FC) in [11] amounted to 0.17. In addition, the IC50 at 3 h in series [12], in [13] and in [14] was above 50 µM each time. Further, the results for the IC50 in the series on HeLa, in the series on MCF7 and in the series on SW480 were 0.83 µM, 4.5 µM and 1.9 µM, respectively.
For `COc1ccc(C2=[N+]3C(=Nc4c(-c5ccccc5)c5c(n4[B-]3(F)F)-c3ccc(OC)cc3CC5)C(c3ccccc3)=C2I)cc1`, the Activity in [2] turned out to be 689 nm; in series [3], 101300 M⁻¹ cm⁻¹; in series [4] it was 725 nm. In addition, in series [11], the fold change (FC) was determined as 1.2. In addition, the half-maximal inhibitory concentration (IC50) at 3 h in series [12], in series [13] and in series [14] was above 50 µM throughout. In addition, the IC50 in the series with HeLa was 0.081 µM; in the series with MCF7 it was 0.14 µM; in the series with SW480, 0.12 µM.
As to `Cc1ccc(C2=[N+]3C(=Nc4c(-c5ccccc5)c(I)c(-c5ccc(C)s5)n4[B-]3(F)F)C(c3ccccc3)=C2I)s1`, the values for the Activity in [2], in series [3] and in series [4] were 732 nm, 91300 M⁻¹ cm⁻¹ and 768 nm, respectively. Further, in series [11], the fold change (FC) was found to be 0.36. Further, the concentration for half-maximal inhibition (IC50) at 3 h in [12], in series [13] and in [14] was above 50 µM each time. In addition, the IC50 was above 25 µM in the series with HeLa, 16.4 µM with MCF7 and above 25 µM with SW480.
Take `Cc1ccc(C2=[N+]3C(=Nc4c(-c5ccccc5)c(Br)c(-c5ccc(C)cc5)n4[B-]3(F)F)C(c3ccccc3)=C2Br)cc1`: the Activity in series [2] came out at 658 nm; in series [3] it was 79900 M⁻¹ cm⁻¹; in series [4] it was 685 nm. Also, the fold change (FC) in [11] amounted to 0.22. Moreover, the IC50 at 3 h in [12], in series [13] and in [14] was above 50 µM throughout. Further, the IC50 in the series on HeLa was 4.3 µM; with MCF7 it was 1.5 µM; with SW480, 16.1 µM.
